Screens (PubChem BioAssay)
procasp3 activ = activators of human procaspase-3; activation, % at 8.5 µM; recombinant procaspase-3 D3A, Ac-DEVD-pNA absorbance 405 nm; P42574; hit rate 0.11% among 330,000; AID 463141;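 active = activation above the mean of all tested compounds plus 3 SD, cut at about 21% in these data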;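 note: 0% = DMSO alone and 100% = DMSO wells spiked with extra 5 µM PC-3 D3A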
Target sequence (P42574 whole entry D9A/D28A/D175A): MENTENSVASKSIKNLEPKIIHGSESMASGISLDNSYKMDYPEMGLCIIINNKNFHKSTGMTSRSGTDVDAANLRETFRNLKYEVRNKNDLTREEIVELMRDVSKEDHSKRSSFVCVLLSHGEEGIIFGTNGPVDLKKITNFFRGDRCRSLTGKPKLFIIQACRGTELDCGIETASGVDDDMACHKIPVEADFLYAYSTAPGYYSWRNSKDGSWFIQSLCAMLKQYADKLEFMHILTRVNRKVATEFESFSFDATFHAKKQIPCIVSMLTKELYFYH
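assay system = Procaspase-3 D3A mutant | signal = absorbance at 405 nm, 0 and 120 min | times = 1 h preincubation plus 2 h reaction at 25 °C | repeats = single replicate | read-out = % activation between DMSO and enzyme-spiked controls | medium = Zinc-free HEPES saline buffer with Triton X-100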
GAA850 FXN act = activators of GAA850 frataxin (FXN) promoter; HEK293 lucGAA850 FXN promoter luciferase reporter, 24 h; percent of 10 µM SAHA response; activation, % at 6 µM; hit rate 0.56% among 360,000; AID 540364;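 active = activation above the average of all compounds screened plus 3 SD, cutoff fixed separately per campaign, cut at about 7.5% in these data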;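 note: 0% = DMSO wells and 100% = 10 µM SAHA wells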
Hep lipid drop = hepatic lipid droplet formation modulation | AML12 mouse hepatocytes, oleate lipid droplets, BODIPY imaging | inhibition, % at 6.5 µM | hit rate 0.4% among 240,000;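 active = lipid droplet intensity inhibited by at least 50%, with more than 500 cells counted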
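Material: mouse AML12 hepatocyte cell line, fixed after treatment; Timing: compound with oleate, overnight; Technique: high-content imaging of BODIPY-stained droplets and DAPI nuclei; Probe or stimulus: oleate, 100 µM final; Dosing: compound at 6.5 µM only.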
proCasp7 act = activates human procaspase-7, counter-screen for procaspase-3 activators; P55210; recombinant procaspase-7, Ac-DEVD-pNA absorbance 405 nm; D23A/D198A/D206A triple mutant, cannot self-cleave; scale: DMSO 0, 5 µM enzyme 100; activation, % at 8.5 µM; hit rate 0.093% among 330,000; AID 463210;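 active = percent activation above the screen-wide mean plus 3 SD, cut at about 25% in these data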
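Test system: Procaspase-7 triple mutant (PC-7 D3A). Also added: Ac-DEVD-pNA substrate, 400 µM as added. Schedule: 1 h enzyme–compound preincubation and 2 h substrate reaction, both 25 °C. Signal: p-Nitroaniline absorbance at 405 nm, read at 0 and 120 min. Control set: low DMSO alone, high DMSO plus 5 µM PC-7.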
p-CIP stab down = p/CIP protein destabilization; hit rate 0.01% among 290,000; Q05BA5; AID 1984; F442A p/CIP-EGFP cells, EGFP fluorescence, 16 h; decrease of EGFP signal, % at 10 µM;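 active = EGFP signal decrease of at least 30% at 10 µM or well 3 SD below plate mean, unless failing retest; inactive = the rest, including hits failing retest or dose response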
Rce1 inhib = blocks yeast Ras-converting enzyme. Q03530. hit rate 0.27% among 290,000. calls only. yeast membranes, quenched prenylated peptide cleavage fluorescence;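 active = fall in fluorescence gain of 50% or more versus controls, with final raw signal at or below 3038400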;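 note: plate controls were neutral control wells for no effect and wells lacking membranes for full effect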
Target sequence (Q03530 whole entry, looked up): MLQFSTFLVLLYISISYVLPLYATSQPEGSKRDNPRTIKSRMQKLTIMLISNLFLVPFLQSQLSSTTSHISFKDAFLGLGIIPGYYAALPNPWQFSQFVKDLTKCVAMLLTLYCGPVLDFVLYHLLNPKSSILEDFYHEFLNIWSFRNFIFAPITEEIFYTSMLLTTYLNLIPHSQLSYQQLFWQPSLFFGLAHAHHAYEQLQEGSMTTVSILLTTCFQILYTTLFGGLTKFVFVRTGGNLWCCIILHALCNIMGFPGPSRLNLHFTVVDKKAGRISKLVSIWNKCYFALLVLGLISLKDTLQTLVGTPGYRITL
* marks the source's active call; other numbers are inactive results. Hits are enriched below; roughly 1.2% of the tested compounds scored in any of these assays.

CCN(CC)C(=O)c1cc([N+](=O)[O-])cc2c1-c1ccc([N+](=O)[O-])cc1C2=C(C#N)C#N was read as procasp3 activ -7.0, GAA850 FXN act 1.0, Hep lipid drop -0.2, proCasp7 act -1.6, p-CIP stab down 1.1 and Rce1 inhib inactive.
COc1ccc(OC)c(/C=N/c2c(-c3ccc(O)c(OC)c3)nc3ccccn23)c1 was read as procasp3 activ -5.5, GAA850 FXN act 2.5, Hep lipid drop 0.6, proCasp7 act 5.5, p-CIP stab down -5.9 and Rce1 inhib active.
For CC(=O)OC1=C(O)C(=O)c2ccccc2C1=O the results were procasp3 activ -0.8, proCasp7 act -22.7 and Rce1 inhib active.
`Brc1ccc(-c2csc(N3CCC(c4ccccc4)C3)n2)cc1` (centres undefined) gave procasp3 activ 34.5*, GAA850 FXN act 3.1, proCasp7 act 10.9, p-CIP stab down 0.9 and Rce1 inhib inactive.
For COc1cc(-c2nc3ccccn3c2/N=C/c2cc(OC)c(OC)c(OC)c2)ccc1O the results were procasp3 activ -5.1, GAA850 FXN act -3.7, proCasp7 act -8.7 and Rce1 inhib active.
Screening O=C(Nc1ccccc1F)C(=Cc1sc(N2CCOCC2)nc1-c1ccccc1)C(=O)Nc1ccccc1F returned procasp3 activ -9.9, GAA850 FXN act 1.6, Hep lipid drop 67.9*, proCasp7 act -4.7, p-CIP stab down -28.5 and Rce1 inhib inactive.
`O=C(NCc1ccc(Cl)cc1)c1ccc(-c2ccc(F)c(F)c2)c2ccoc12` gave GAA850 FXN act -0.8.
For O=C(c1cc(-c2ccccc2)nc2ccccc12)N1CCN(c2ccccn2)CC1 the results were procasp3 activ -8.2, GAA850 FXN act 6.0, Hep lipid drop -20.3, proCasp7 act 9.3, p-CIP stab down 7.5 and Rce1 inhib active.
CCc1cc(=O)oc2c3c(cc(OCC(=O)NCCCC(=O)O)c12)OC(C)(C)CC3 was read as procasp3 activ 6.6, GAA850 FXN act -0.2, Hep lipid drop 3.2, proCasp7 act 0.0, p-CIP stab down 3.7 and Rce1 inhib active.
Screening CC(C)C(=O)Nc1c2c(nc3ccccc13)N(C)CC2 returned procasp3 activ 1.8, GAA850 FXN act 0.8, proCasp7 act 2.9, p-CIP stab down -13.5 and Rce1 inhib active.
Screening CCOC(=O)c1cc(-c2cccc(C(F)(F)F)c2)nc2nc(SC)[nH]c(=O)c12 returned procasp3 activ -11.5, GAA850 FXN act 2.5, Hep lipid drop 12.2, proCasp7 act 7.9, p-CIP stab down -19.0 and Rce1 inhib inactive.
`NS(=O)(=O)c1ccc(CCNC(=O)c2ccc3ccccc3n2)cc1` gave procasp3 activ 4.5, GAA850 FXN act 3.1, Hep lipid drop -5.4, proCasp7 act 2.3, p-CIP stab down 4.3 and Rce1 inhib active.
`Nc1cc2[nH]c(=O)c3ccccc3c2cc1[N+](=O)[O-]` gave GAA850 FXN act 7.3.
`Cc1ccccc1NS(=O)(=O)c1ccc2c(c1)CCC(=O)N2` gave GAA850 FXN act 0.7.
For O=S(=O)(c1ccc2c(c1)C(=NO)c1cc(S(=O)(=O)N3CCCCC3)ccc1-2)N1CCCCC1 the results were procasp3 activ 0.9, GAA850 FXN act 2.3, proCasp7 act -0.1, p-CIP stab down 60.3* and Rce1 inhib inactive.
`COc1ccc(N(CC(=O)NC2CC3CCC2C3)S(=O)(=O)c2ccc(C)cc2)cc1Cl` (centres undefined) gave GAA850 FXN act -2.1.
N#CC(c1cccc(C(F)(F)F)c1)(c1ncc(C(F)(F)F)cc1Cl)N1CCOCC1 (centres undefined) was read as procasp3 activ 3.8, GAA850 FXN act -1.4, proCasp7 act 8.0, p-CIP stab down -12.3 and Rce1 inhib inactive.
CCOC(=O)[C@@H](C)NS(=O)(=O)N(Cc1ccccc1)[C@H](C(=O)OC)C(C)C was read as procasp3 activ -0.5, GAA850 FXN act 2.4 and proCasp7 act 16.9.
Screening CN(c1ccccc1)c1ccc(/C=N/NC(=O)CC#N)cc1 returned procasp3 activ -12.6, GAA850 FXN act -8.6, Hep lipid drop 1.9, proCasp7 act -8.0, p-CIP stab down -19.7 and Rce1 inhib active.
For O=C(c1cn(-c2ccccc2)nc1-c1cccs1)N1CCN(c2ccccc2)CC1 the results were procasp3 activ -2.7, GAA850 FXN act -3.7, Hep lipid drop 21.3, proCasp7 act 1.0, p-CIP stab down 2.1 and Rce1 inhib active.
Screening OC(c1cc(Cl)cc(Cl)c1)c1ncc(-c2cccc(F)c2)[nH]1 (centres undefined) returned GAA850 FXN act 1.6.
Screening COc1ccc(C)cc1NC(=O)CN1C(=O)COc2ccc(S(=O)(=O)N3CCOCC3)cc21 returned procasp3 activ 2.4, GAA850 FXN act 2.5, Hep lipid drop -2.0, proCasp7 act 0.6, p-CIP stab down -7.3 and Rce1 inhib active.
For CC(C)Cc1nc(SCC(=O)N2CCCC2)c2c(=O)n(C)c(=O)n(C)c2n1 the results were procasp3 activ 2.9, GAA850 FXN act 0.2, Hep lipid drop 24.3, proCasp7 act 6.7, p-CIP stab down 1.0 and Rce1 inhib inactive.
Screening O=C(CSc1nncs1)Nc1nnc(-c2ccccc2)o1 returned procasp3 activ 0.8, GAA850 FXN act -0.8, Hep lipid drop 1.4, proCasp7 act 7.9, p-CIP stab down -6.6 and Rce1 inhib inactive.
Screening COc1ccc(/C(N)=N/OC(=O)C2CCCCC2)cc1OC returned procasp3 activ 0.1, GAA850 FXN act 9.0*, Hep lipid drop 29.8, proCasp7 act 15.9, p-CIP stab down -5.9 and Rce1 inhib inactive.
Screening CN(C(=O)c1ccc2c(c1)SC1=NS(=O)(=O)CCN12)C(c1ccccc1)c1ccccc1 returned procasp3 activ -8.9, GAA850 FXN act 2.7, Hep lipid drop -5.8, proCasp7 act 0.7, p-CIP stab down -19.9 and Rce1 inhib active.
Cc1c(C(=O)Nc2cc(F)ccc2F)sc2nc3n(c(=O)c12)CCCCC3 was read as procasp3 activ 5.8, GAA850 FXN act 2.1, Hep lipid drop -10.0, proCasp7 act 7.0, p-CIP stab down -6.3 and Rce1 inhib inactive.
Screening Cc1ccc(F)cc1C(=O)N1CCCCC1c1cc(C(=O)Nc2cccc(C#N)c2)no1 (centres undefined) returned GAA850 FXN act -1.4.
For COc1ccccc1NC(=O)Cc1nnc(SCC(=O)Nc2nccs2)n1C the results were procasp3 activ 7.6, GAA850 FXN act -1.8, Hep lipid drop 9.2, proCasp7 act 1.0, p-CIP stab down -10.6 and Rce1 inhib active.
`CCc1nc2ccc(C(=O)Nc3ccc(OC)c(OC)c3)cn2c1N(CC)Cc1ccc(OC)c(OC)c1` gave GAA850 FXN act 1.6.
Screening O=C(NCc1cccc(Cl)c1)c1ccc(S(=O)(=O)N2CCCCC2)cc1 returned GAA850 FXN act -0.5.
